In ChEMBL document CHEMBL4043307, “Toward β-Secretase-1 Inhibitors with Improved Isoform Selectivity” (J Med Chem, 2018):
Calls of active or inactive are those of the source. The rule behind the calls is not given here.

Experiments:
[1] = test system: Brain; test: Fraction unbound in C57BL/6 mouse brain at 50 mg/kg, po after 3 hrs by LC-MS/MS analysis; assay type: ADME, organism-based; settings: in vivo
[2] = Intrinsic clearance in rat hepatocytes assessed per million cells at 1 uM after 120 mins by LC-MS/MS method; assay type: ADME, cell-based, Hepatocyte; settings: 2 h
[3] = target: Voltage-gated inwardly rectifying potassium channel KCNH2 (Homo sapiens, UniProt Q12809); test: Inhibition of human ERG
[4] = test system: Mus musculus; test: Reduction of amyloid beta-42 levels in C57BL/6 mouse brain at 50 mg/kg, po after 3 hrs by immunoassay relative to vehicle-treated control; assay type: functional; parameters: scale not given: the % may be the effect or the level left
Summary of the method: (§1)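 PK/PD study in C57BL/6 mice given 50 mg/kg orally. Brain Aβ40 and Aβ42 and plasma Aβ40 levels were followed over time alongside free brain and plasma exposure, and compared with vehicle-treated controls.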

[5] = test system: Liver; test: Intrinsic clearance in human liver microsomes at 1 uM after 30 mins by LC-MS/MS method; assay type: ADME, microsome; settings: 0.5 h
[6] = target: T1, Beta-secretase 2 (Homo sapiens, UniProt Q9Y5Z0); test: Inhibition of BACE2 in human MNT1 cells assessed as increase in M-beta accumulation at 10 uM after 24 hrs by Western blot method; assay type: cell-based
T1 sequence (Q9Y5Z0 whole entry): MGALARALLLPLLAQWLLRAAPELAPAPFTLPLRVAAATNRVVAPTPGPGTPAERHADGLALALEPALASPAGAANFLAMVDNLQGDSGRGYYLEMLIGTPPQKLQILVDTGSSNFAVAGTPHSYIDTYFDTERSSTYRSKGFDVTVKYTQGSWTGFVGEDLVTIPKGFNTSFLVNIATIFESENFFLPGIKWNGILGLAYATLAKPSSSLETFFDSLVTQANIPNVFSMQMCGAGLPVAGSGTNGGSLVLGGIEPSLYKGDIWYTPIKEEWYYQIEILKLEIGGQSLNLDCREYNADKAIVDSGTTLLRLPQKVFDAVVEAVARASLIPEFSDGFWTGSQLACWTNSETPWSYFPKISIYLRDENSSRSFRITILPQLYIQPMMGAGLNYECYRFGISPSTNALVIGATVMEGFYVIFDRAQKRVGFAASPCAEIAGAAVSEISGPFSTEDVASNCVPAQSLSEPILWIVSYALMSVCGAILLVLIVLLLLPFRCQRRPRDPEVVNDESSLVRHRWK
Summary of the method: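 Human melanocyte MNT1 cells incubated with a range of inhibitor concentrations or vehicle (0.1% DMSO). Cells then processed to detect parent PMEL (P1) and the proteolytically cleaved Mβ fragment. Mβ fragment accumulation serves as the read-out of BACE2 inhibition.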

[7] = target: hERG (KCNH2) (Homo sapiens, UniProt Q12809); test: Inhibition of human ERG at 11.1 uM relative to control
[8] = organism: Sus scrofa; test: Inhibition of pig pepsin up to 100 uM using MOCAc-Ala-Pro-Ala-Lys-Phe-Phe-Arg-Leu-Lys(Dnp)-NH2 as substrate after 60 mins by spectrophotometric method; settings: tested as the 2H-labelled form
[9] = target: T2, Renin (Homo sapiens) (UniProt P00797); test: Inhibition of full length recombinant human renin up to 100 uM using DABCYL-gamma-Abu-Ile-His-Pro-Phe-His-Leu-Val-Ile-His-Thr-EDANS as substrate after 60 mins by spectrophotometric method; settings: tested as the 2H-labelled form
T2 sequence (whole entry): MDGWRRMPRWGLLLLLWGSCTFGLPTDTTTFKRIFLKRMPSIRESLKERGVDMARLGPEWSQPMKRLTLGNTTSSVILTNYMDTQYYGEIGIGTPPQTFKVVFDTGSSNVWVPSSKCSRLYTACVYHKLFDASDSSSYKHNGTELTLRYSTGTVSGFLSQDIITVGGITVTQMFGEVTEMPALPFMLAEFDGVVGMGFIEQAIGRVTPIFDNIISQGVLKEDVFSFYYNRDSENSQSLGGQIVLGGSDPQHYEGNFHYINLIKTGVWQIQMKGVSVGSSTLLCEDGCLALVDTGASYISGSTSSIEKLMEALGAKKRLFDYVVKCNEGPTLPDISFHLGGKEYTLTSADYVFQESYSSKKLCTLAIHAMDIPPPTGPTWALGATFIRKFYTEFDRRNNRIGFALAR

[10] = test system: Mus musculus; test: Reduction of amyloid beta-40 levels in C57BL/6 mouse plasma at 50 mg/kg, po after 1.5 to 16 hrs by immunoassay; assay type: functional, organism-based; settings: tested as the 2H-labelled form; summary of the method: as §1
[11] = target: Cathepsin S (Homo sapiens) (UniProt P25774); test: Inhibition of full length recombinant human cathepsin S up to 100 uM using Z-Leu-Arg-AMC as substrate after 30 mins by spectrophotometric method; settings: tested as the 2H-labelled form
[12] = target: Cathepsin D (Homo sapiens) (UniProt P07339); test: Inhibition of human cathepsin D up to 100 uM using MOCAc-Gly-Lys-Pro-Ile-Leu-Phe-Phe-Arg-Leu-Lys(Dnp)-D-Arg-NH2 as substrate after 10 mins by spectrophotometric method; settings: tested as the 2H-labelled form
[13] = test system: Mus musculus; test: Reduction of amyloid beta-40 levels in C57BL/6 mouse brain at 50 mg/kg, po after 1.5 to 16 hrs by immunoassay relative to vehicle-treated control; assay type: functional, organism-based; settings: tested as the 2H-labelled form; summary of the method: as §1
[14] = test system: Mus musculus; test: Reduction of amyloid beta-42 levels in C57BL/6 mouse brain at 50 mg/kg, po after 1.5 to 16 hrs by immunoassay relative to vehicle-treated control; assay type: functional, organism-based; settings: tested as the 2H-labelled form; summary of the method: as §1
[15] = Unbound brain-to-plasma concentration ratio in CD rat at 1 mg/kg, po as cassette dose after 2 hrs by LC-MS/MS method; assay type: ADME, organism-based; settings: brain and plasma, read-out: K(p,uu,brain)
[16] = Apparent permeability across MDCK cells expressing MDR1 after 2 hrs by LC-MS/MS method; assay type: ADME, cell-based, Canis lupus familiaris; settings: dog
[17] = target: T3, Beta-secretase 1 (Homo sapiens, UniProt P56817); test: Inhibition of human BACE1 (1 to 460 residues) fused with Fc domain of IgG1 expressed in HEK293 cells preincubated for 10 mins followed by substrate addition measured after 17 mins by TR-FRET assay; assay type: cell-based
Summary of the method: (§2)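 Biochemical protease assays on the human BACE1 or BACE2 enzyme. Both assays use the same fluorescently labelled peptide substrate, designed to span the BACE cleavage site of APP.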

[18] = target: T3, Beta-secretase 1; test: Inhibition of BACE1 in human SH-SY5Y cells assessed as decrease in sAPP-beta release after 16 to 17 hrs; assay type: cell-based
[19] = Unbound brain-to-plasma concentration ratio in CD rat at 5 mg/kg, po as cassette dose after 2 hrs by LC-MS/MS method; assay type: ADME, organism-based; settings: brain and plasma, read-out: K(p,uu,brain)
[20] = target: T1, Beta-secretase 2; test: Inhibition of BACE2 in human MNT1 cells assessed as increase in M-beta accumulation at 10 nM after 24 hrs by Western blot method; assay type: cell-based; settings: 0.01 µM
Summary of the method: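 Human melanocyte MNT1 cells incubated with a range of inhibitor concentrations or vehicle (0.1% DMSO), then processed to detect parent PMEL (P1) and the proteolytically cleaved Mβ fragment. Mβ accumulation serves as the read-out of BACE2 inhibition.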

[21] = target: T1, Beta-secretase 2; test: Inhibition of human BACE2 (1 to 473 residues) using CEVNLDAEFK as substrate preincubated for 10 mins followed by substrate addition measured after 6.5 hrs by TR-FRET assay; summary of the method: as §2

T3 sequence (P56817 whole entry, the tested form may be a part): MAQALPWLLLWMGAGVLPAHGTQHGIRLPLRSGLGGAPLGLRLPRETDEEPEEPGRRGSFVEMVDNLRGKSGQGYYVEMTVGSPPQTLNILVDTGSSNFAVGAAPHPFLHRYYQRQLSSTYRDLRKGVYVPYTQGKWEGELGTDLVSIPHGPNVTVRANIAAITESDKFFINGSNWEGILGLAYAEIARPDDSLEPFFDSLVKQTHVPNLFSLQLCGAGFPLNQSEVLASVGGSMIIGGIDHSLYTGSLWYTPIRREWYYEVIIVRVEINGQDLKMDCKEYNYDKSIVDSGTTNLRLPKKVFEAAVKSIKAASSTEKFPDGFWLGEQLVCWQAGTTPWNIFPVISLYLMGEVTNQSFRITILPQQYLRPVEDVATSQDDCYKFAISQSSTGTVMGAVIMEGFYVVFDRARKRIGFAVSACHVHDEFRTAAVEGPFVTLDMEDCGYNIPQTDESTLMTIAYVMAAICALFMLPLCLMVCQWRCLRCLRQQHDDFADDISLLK
Voltage-gated inwardly rectifying potassium channel KCNH2, sequence (Q12809 whole entry): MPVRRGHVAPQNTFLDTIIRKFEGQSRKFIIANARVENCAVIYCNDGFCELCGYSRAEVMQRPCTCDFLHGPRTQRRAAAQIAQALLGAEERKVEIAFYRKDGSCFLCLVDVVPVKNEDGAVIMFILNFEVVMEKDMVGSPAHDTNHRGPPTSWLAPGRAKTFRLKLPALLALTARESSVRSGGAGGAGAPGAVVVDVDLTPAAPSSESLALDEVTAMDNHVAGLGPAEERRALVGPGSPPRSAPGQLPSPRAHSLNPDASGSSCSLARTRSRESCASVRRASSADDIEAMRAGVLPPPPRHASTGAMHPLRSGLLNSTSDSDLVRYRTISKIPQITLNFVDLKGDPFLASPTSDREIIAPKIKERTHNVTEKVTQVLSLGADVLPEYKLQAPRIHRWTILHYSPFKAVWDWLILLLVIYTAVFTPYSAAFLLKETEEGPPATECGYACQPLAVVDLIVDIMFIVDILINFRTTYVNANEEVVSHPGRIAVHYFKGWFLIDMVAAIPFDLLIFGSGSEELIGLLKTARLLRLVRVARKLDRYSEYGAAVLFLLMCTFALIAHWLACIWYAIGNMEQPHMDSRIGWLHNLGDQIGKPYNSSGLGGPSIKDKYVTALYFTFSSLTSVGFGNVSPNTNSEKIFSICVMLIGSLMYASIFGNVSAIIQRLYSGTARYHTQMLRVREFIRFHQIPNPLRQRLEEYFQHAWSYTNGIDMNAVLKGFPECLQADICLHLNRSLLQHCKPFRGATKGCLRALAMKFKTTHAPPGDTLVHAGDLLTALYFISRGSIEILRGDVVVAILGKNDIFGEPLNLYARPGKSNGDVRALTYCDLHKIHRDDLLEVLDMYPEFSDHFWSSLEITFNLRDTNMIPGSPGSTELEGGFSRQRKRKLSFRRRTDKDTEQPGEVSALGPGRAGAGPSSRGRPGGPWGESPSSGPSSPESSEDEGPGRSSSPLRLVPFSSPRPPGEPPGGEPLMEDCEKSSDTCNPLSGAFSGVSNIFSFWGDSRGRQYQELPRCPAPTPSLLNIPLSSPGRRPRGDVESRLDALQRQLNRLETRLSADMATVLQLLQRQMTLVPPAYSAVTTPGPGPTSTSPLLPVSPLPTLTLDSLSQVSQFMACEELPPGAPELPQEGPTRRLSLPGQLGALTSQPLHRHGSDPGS
hERG (KCNH2), sequence (Q12809 whole entry): as above
Cathepsin S (Homo sapiens), sequence (P25774 115-331 limits assumed): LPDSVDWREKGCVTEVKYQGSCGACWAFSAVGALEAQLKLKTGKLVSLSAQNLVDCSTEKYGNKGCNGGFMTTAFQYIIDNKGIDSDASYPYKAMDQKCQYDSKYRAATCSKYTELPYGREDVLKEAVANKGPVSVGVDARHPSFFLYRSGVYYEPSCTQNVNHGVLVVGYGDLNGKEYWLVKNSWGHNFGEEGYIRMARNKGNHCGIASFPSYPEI
Cathepsin D (Homo sapiens), sequence (P07339 65-162 limits assumed): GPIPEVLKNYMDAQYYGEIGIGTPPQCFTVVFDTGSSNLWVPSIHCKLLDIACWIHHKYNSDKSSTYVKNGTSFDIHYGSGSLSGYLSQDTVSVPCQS
Cathepsin D (Homo sapiens), sequence (P07339 169-412 limits assumed): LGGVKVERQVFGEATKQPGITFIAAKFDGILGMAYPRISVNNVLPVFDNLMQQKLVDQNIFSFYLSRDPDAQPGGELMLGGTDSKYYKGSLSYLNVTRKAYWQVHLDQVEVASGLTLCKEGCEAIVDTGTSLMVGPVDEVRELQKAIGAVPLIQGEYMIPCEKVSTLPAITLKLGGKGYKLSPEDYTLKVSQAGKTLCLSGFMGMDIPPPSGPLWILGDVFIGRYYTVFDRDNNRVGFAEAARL

[2H]C1([2H])OC(N)=N[C@]12c1cc(-c3cncnc3)ccc1C[C@@]21CC[C@H](OC)[C@@H](C)C1
Drug uptake(free) [1]: 50 nM
CLH [2]: 66 µL/min/10^6 cells
IC50 [3]: > 33000 nM
Activity [4]: 30%
CLH [5]: 47 µL/min/mg
inhibition (INH) [6]: Active

[2H]C1([2H])OC(N)=N[C@]12c1cc(-c3cncnc3)ccc1C[C@@]21CC[C@H](OC)[C@@H](CC)C1
inhibition at 11.1 µM [7]: 29%
CLH [2]: 158 µL/min/10^6 cells
CLH [5]: 153 µL/min/mg

CO[C@H]1CC[C@@]2(Cc3ccc(-c4cncnc4)cc3[C@@]23COC(N)=N3)C[C@@H]1C
inhibition [8]: inactive
inhibition [9]: inactive
Activity [10]: Active
inhibition [11]: inactive
inhibition [12]: inactive
Activity [13]: inactive
Activity [14]: inactive

CO[C@H]1CC[C@]2(CC1)Cc1ccc(-c3cc(Cl)cc(C#N)c3)cc1[C@@]21COC(N)=N1
Kp uu at 2 h [15]: 0.21
permeability [16]: Impermeable
CLH [2]: 11.6 µL/min/10^6 cells
CLH [5]: 11.1 µL/min/mg

[2H]C1([2H])OC(N)=N[C@]12c1cc(-c3cncnc3)ccc1C[C@]21CC[C@@H](OC)CC1
Ki [17]: 134 nM
IC50 [18]: 7 nM

[2H]C1([2H])OC(N)=N[C@]12c1cc(-c3cc(Cl)cc(C#N)c3)ccc1C[C@]21CC[C@@H](OC)CC1
CLH [2]: 8.7 µL/min/10^6 cells
CLH [5]: 11.5 µL/min/mg
Kp uu at 2 h [19]: 0.68

COc1cc(C#N)cc(-c2ccc3c(c2)[C@@]2(COC(N)=N2)[C@]2(CC[C@H](OC)CC2)C3)c1
Kp uu at 2 h [15]: 0.07
CLH [2]: 23.9 µL/min/10^6 cells
CLH [5]: 13.9 µL/min/mg

[2H]C1([2H])OC(N)=N[C@]12c1cc(-c3cncnc3)ccc1C[C@@]21C[C@@H](C)[C@H](OC)[C@@H](C)C1 (racemic)
CLH [2]: 137 µL/min/10^6 cells
CLH [5]: 187 µL/min/mg

[2H]C1([2H])OC(N)=N[C@]12c1cc(-c3cccnc3)ccc1C[C@]21CC[C@@H](OC)CC1
Ki [17]: 430 nM
IC50 [18]: 7 nM

[2H]C1([2H])OC(N)=N[C@]12c1cc(-c3cncnc3)ccc1C[C@]21CC[C@@H](OC)[C@H](CC)C1
inhibition at 11.1 µM [7]: 15%
CLH [2]: 138 µL/min/10^6 cells
CLH [5]: 149 µL/min/mg

[2H]C1([2H])OC(N)=N[C@]12c1cc(-c3cc(C#N)cc(OC)c3)ccc1C[C@]21CC[C@@H](OC)CC1
CLH [2]: 25.1 µL/min/10^6 cells
CLH [5]: 15.7 µL/min/mg
Kp uu at 2 h [19]: 0.27

NC1=N[C@@](c2cccc(-c3cncnc3)c2)(c2ccnc(C(F)F)c2)c2cccc(F)c21 [AZD-3839]
inhibition (INH) [20]: Active
IC50 [21]: 0.9 nM

[2H]C1([2H])OC(N)=N[C@]12c1cc(-c3cncnc3)ccc1C[C@]21CC[C@@H](OC)[C@H](C)C1
CLH [2]: 82 µL/min/10^6 cells
IC50 [3]: > 33000 nM
CLH [5]: 52.4 µL/min/mg
